Screening results deposited in PubChem by The Scripps Research Institute Molecular Screening Center.
Rows were chosen to be rich in hits. Some 3.7% of all compounds tested hit in one or more screens of this group.
TAAR1 antag – human TAAR1 antagonism. CHO RD-HGA16 TAAR1, Fluo-8 calcium fluorescence, antagonist. inhibition, % at 3 µM. 360,000 tested, 1.5% active. AID 624466;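 active = inhibition above a per-plate cutoff, the mean inhibition of test compounds on that plate plus 3 SD, cut at about 49% in these data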
Target sequence (Q96RJ0 whole entry, looked up): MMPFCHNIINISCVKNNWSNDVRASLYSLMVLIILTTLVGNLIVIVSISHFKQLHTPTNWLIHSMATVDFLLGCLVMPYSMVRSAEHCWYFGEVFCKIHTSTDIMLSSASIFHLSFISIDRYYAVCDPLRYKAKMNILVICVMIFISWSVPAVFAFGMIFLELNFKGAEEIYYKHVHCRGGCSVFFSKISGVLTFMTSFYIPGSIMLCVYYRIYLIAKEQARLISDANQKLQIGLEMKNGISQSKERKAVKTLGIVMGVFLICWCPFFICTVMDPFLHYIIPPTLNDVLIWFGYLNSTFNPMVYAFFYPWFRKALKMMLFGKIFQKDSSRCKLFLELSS
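Assay system: RD-HGA16 CHO cells with stable hTAAR1 and Gα16 / Reagent: EC80 β-phenethylamine stimulus / Doses: 3 µM, single point / Timing: dye loading 75 min at 37 °C, then 30 min room temperature / Measured by: Fluo-8 intracellular calcium dye fluorescence, real-time kinetic reads / Controls: vehicle wells and EC80 agonist wells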
TAAR1 ag – agonists of human TAAR1; CHO RD-HGA16 TAAR1, Fluo-8 calcium fluorescence; vehicle wells 0%, saturating PEA agonist 100%; 360,000 tested, 0.99% active; activation, % at 3 µM; Q96RJ0;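 active = activation above the mean activation of all test compounds in the run plus 3 SD, cut at about 38% in these data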
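System: CHO-derived RD-HGA16 cells with stable Gα16 and human TAAR1. Times: 17-24 h plating, Fluo-8 75 min 37 °C, 30 min RT. Measured by: calcium-sensitive Fluo-8 signal, excitation 470-495, emission 515-575 nm. Read-out basis: % activation relative to PEA EC100 response. Control set: DMSO and PEA EC100. Repeats: no replicates (n 1).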
NS3 helicase inh – HCV NS3 helicase inhibition; 290,000 tested, 0.56% active; NS3 helicase DNA unwinding, Cy5 molecular beacon fluorescence; inhibition, % at 10.9 µM;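 active = inhibition above the mean of all tested compounds plus 3 SD, set per campaign, cut at about 35% in these data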
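Test system: hepatitis C virus NS3 helicase domain fragment enzyme. Also added: annealed dual-labelled DNA beacon duplex, ATP-started. Timing: 60 min unwinding reaction at 25 °C after ATP addition. Technique: Cy5 fluorescence. Measure: % inhibition of unwinding.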
HCV core dimer – HCV core protein dimerization inhibition; TR-FRET GST/Flag-core106 dimerization, 1536-well; inhibition, % at 5 µM; 300,000 tested, 0.33% active; AID 1899;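 active = inhibition above the mean of all tested compounds plus 3 SD, set per screening campaign, cut at about 45% in these data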
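System – GST-tagged and Flag-tagged HCV core protein residues 1-106 · Repeats – one well for each compound · Technique – TR-FRET 671 and 617 nm emission · Doses – one concentration, 5 µM, in 0.5% DMSO · Times – 4 h, 22.5 °C incubation · Also added – Eu donor and XL665 acceptor anti-tag antibodies · Measure – percent inhibition of core106 dimerization signal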
rCAG RNA binder – binds r(CAG) RNA repeats. r(CAG) RNA repeat, TO-PRO-1 dye displacement fluorescence. inhibition, % at 3 µM. 370,000 tested, 1.3% active. AID 651821;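 active = inhibition above the plate cutoff, the mean of all test compounds on that plate plus 3 SD, cut at about 35% in these data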;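 note: higher means more dye released from RNA so lower well fluorescence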
rCAG bind conf – r(CAG) RNA repeat binding, confirmation; TO-PRO-1 dye displacement fluorescence; shares compounds with rCAG RNA binder; AID 652065; inhibition, % at 3 µM; 4,300 tested, 70% active;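 active = inhibition above a per-plate cutoff, the mean inhibition of sample wells plus 3 SD, cut at about 35% in these data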;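 note: loss of TO-PRO-1 fluorescence as compound displaces dye from 1x1 AA loop RNA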
DNA CAG counter – DNA CAG dye complex inhibition counter-screen; shares compounds with rCAG RNA binder; d(CAG) DNA oligo TO-PRO-1 dye displacement, fluorescence; inhibition, % at 3 µM; 4,300 tested, 94% active; AID 652068;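 active = inhibition above its plate's cutoff, the mean test-well inhibition plus 3 SD, cut at about 4.8% in these data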;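 note: hits displace the dye from DNA and so lower well fluorescence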
Each line names hits and unclear results; the compound was inactive in the other large screens (follow-up assays come after a bar, where shown).

O=C(O)c1cc(N/N=C2/CC(c3ccccc3)Oc3ccccc32)ccc1Cl (stereo not drawn)	rCAG RNA binder 46.2 | rCAG bind conf 62.4 | DNA CAG counter 22.4
COc1cccc(-c2ccc(CC[C@H]3O[C@H]4CC[C@@H](CO)O[C@H]4C[C@H]3NC(=O)c3cnccn3)cc2)c1	none (no result: TAAR1 antag, TAAR1 ag, NS3 helicase inh, HCV core dimer)
CCC(C)c1ccc(C2C3=C(Nc4nc(N)[nH]c(=O)c42)c2ccccc2C3=O)cc1 (stereo not drawn)	rCAG RNA binder 43 | rCAG bind conf 47 | DNA CAG counter 29
Cc1n[nH]c(C)c1S(=O)(=O)NC(C)Cc1ccccn1 (stereo not drawn)	none (no result: TAAR1 antag, TAAR1 ag, NS3 helicase inh, HCV core dimer)
C#CCN1CC(N(C)CCOC(=O)c2ccc([N+](=O)[O-])cc2)CS1(=O)=O (stereo not drawn)	none (no result: TAAR1 antag, TAAR1 ag, NS3 helicase inh, HCV core dimer)
NS(=O)(=O)c1ccc(-c2ccc(/C=C3\SC(=S)N(C4CCS(=O)(=O)C4)C3=O)o2)cc1 (stereo not drawn)	rCAG RNA binder 35 | rCAG bind conf inactive | DNA CAG counter 14
N#Cc1c(SCC(=O)Nc2ccc(Cl)cc2Cl)sc2c(O)cc(=O)[nH]c12	rCAG RNA binder 44 | rCAG bind conf inactive | DNA CAG counter 13
